Reference: ChEMBL document CHEMBL1129751, “2-Iminopiperidine and other 2-iminoazaheterocycles as potent inhibitors of human nitric oxide synthase isoforms” (J Med Chem, 1996)

What was measured:
Nitric oxide synthase 3 = target: T1, Nitric oxide synthase 3 (Homo sapiens, UniProt P29474); experiment: Inhibitory activity against human Endothelial nitric oxide synthase
T1 sequence (P29474 whole entry): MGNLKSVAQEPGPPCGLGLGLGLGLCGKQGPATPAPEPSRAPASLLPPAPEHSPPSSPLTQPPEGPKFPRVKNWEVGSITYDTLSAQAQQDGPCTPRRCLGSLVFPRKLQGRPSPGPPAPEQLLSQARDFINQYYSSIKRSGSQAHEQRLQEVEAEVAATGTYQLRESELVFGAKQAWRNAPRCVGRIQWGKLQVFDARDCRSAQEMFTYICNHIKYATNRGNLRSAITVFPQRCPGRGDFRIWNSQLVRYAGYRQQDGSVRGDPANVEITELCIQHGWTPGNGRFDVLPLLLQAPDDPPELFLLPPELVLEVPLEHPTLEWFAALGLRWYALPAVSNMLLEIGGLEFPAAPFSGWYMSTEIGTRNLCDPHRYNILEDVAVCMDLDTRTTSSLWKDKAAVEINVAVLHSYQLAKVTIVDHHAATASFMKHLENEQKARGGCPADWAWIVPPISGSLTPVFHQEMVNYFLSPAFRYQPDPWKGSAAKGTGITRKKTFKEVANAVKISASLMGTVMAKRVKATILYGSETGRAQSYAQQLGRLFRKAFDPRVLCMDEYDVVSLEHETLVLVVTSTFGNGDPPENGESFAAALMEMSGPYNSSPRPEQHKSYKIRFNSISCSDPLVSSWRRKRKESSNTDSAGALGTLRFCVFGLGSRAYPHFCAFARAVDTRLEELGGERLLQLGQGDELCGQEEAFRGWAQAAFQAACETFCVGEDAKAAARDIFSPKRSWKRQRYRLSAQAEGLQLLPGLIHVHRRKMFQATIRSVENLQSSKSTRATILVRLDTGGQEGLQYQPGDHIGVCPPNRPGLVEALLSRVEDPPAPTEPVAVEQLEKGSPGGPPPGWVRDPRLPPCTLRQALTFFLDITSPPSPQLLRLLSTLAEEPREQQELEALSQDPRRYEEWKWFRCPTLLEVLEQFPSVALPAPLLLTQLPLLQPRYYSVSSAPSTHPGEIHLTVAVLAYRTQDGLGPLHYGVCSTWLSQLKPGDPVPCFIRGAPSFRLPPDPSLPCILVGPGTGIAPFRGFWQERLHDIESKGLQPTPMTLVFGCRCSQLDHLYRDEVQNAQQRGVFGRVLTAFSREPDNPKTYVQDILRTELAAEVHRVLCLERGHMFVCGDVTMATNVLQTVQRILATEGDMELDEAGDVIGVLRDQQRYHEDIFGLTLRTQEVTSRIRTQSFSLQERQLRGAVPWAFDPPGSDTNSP
Procedure, shortened: (§1)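 Recombinant human enzymes expressed in Sf9 cells by baculovirus and partially purified on DEAE-Sepharose from soluble extracts. Assay in 50 mM Tris pH 7.6 with BSA, DTT, CaCl2, FAD, tetrahydrobiopterin, NADPH, 30 µM final L-arginine with L-[2,3-3H]arginine. Endothelial form also given 40 nM calmodulin. 15 min at 37 °C, stopped with EGTA buffer. [3H]citrulline isolated on cation exchange and counted. IC50 from eight concentrations, at least duplicate.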

[1] = Selectivity is defined as the ratio of the IC50(hecNOS) to IC50(hiNOS)
Procedure, shortened: (§2)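 Ratio of IC50 for the endothelial or neuronal isoform to IC50 for the inducible isoform. All three recombinant human enzymes were assayed by [3H]arginine-to-[3H]citrulline conversion at 30 µM final L-arginine, 37 °C for 15 min. Both constitutive isoforms had 40 nM calmodulin. Each compound tested at eight concentrations.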

[2] = Selectivity is defined as the ratio of the IC50(hncNOS) to IC50(hiNOS); procedure, shortened: as §2
[3] = target: Nitric oxide synthase, inducible (Homo sapiens, UniProt P35228); experiment: Inhibitory activity against human inducible nitric oxide synthase; procedure, shortened: as §1
Nitric oxide synthase 1 = Nitric oxide synthase 1 (Homo sapiens, UniProt P29475); experiment: Inhibitory activity against human Neuronal nitric oxide synthase
Sequence of Nitric oxide synthase 1 (P29475 whole entry): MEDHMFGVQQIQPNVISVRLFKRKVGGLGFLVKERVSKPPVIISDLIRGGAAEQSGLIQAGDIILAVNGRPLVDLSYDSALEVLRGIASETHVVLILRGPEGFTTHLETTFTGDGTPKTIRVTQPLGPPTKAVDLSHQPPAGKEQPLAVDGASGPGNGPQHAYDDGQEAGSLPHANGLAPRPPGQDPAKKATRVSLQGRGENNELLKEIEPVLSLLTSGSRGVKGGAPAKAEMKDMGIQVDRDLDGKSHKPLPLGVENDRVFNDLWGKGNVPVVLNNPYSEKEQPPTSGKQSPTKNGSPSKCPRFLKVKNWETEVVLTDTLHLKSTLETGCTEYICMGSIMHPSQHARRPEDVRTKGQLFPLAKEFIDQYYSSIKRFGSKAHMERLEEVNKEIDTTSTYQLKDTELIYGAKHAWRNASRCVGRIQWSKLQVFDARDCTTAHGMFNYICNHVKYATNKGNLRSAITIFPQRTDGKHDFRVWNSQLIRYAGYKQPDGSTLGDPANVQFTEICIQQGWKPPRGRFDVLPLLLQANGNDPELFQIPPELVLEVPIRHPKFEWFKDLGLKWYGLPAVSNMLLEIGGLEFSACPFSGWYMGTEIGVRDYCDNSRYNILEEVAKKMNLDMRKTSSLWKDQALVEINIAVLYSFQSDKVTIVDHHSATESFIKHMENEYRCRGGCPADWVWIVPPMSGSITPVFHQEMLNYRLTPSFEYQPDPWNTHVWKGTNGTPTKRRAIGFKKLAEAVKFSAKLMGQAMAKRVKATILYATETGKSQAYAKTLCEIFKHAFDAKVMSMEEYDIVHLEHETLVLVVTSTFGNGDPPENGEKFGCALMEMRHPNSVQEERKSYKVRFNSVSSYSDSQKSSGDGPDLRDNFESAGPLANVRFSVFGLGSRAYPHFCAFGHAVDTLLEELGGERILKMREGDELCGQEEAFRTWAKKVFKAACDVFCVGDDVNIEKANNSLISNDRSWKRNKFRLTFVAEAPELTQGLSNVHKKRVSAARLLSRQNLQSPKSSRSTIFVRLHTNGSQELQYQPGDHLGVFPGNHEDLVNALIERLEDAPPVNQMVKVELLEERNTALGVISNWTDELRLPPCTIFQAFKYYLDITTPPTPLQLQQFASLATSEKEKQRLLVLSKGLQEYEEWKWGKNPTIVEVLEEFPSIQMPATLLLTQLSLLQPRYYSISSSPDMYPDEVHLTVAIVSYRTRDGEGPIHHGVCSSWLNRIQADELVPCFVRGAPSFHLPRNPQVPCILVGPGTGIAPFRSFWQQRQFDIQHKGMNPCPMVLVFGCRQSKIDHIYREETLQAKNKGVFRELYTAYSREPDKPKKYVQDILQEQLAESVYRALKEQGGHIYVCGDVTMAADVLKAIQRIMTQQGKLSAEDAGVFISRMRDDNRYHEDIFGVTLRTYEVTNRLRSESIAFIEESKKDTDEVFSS

Sequence of Nitric oxide synthase, inducible (P35228 whole entry): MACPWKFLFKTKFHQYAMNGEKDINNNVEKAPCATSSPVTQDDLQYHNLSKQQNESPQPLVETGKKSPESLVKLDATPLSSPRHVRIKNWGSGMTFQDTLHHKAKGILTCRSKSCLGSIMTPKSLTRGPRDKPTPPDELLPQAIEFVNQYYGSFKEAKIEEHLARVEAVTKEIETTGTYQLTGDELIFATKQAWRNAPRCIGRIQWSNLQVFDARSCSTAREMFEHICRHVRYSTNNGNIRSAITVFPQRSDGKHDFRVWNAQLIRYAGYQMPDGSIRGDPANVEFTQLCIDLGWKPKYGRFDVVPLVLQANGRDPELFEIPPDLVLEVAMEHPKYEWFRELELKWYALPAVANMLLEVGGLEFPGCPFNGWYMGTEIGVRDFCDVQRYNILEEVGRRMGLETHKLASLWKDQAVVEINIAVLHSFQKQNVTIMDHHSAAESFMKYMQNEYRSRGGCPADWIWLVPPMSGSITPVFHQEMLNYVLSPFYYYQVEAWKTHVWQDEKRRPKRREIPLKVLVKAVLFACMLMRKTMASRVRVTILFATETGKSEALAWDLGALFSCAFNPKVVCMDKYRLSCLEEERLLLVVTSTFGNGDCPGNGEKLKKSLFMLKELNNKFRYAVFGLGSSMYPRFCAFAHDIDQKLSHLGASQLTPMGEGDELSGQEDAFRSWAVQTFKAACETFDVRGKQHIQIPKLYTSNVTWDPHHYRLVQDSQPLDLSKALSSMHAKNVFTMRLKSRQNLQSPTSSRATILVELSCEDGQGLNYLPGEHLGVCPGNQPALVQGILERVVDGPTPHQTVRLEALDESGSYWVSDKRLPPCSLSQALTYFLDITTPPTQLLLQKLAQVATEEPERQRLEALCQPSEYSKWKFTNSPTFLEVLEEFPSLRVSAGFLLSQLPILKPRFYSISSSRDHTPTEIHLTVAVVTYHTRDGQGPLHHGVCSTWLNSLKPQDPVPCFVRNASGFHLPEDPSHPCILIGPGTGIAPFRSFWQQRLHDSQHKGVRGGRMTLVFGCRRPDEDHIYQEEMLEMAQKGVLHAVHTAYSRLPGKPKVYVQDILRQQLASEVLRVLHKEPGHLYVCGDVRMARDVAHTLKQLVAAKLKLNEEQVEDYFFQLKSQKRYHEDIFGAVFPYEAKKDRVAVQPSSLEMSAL

Compound NC1=NCCC1 has an IC50 (Nitric oxide synthase 3) of 93 µM, a Selectivity [1] of 3.6 and a Selectivity [2] of 0.8. For the same compound, the IC50 [3] was 26 µM and the IC50 (Nitric oxide synthase 1) was 20 µM.

Work on NC1=NCCCO1 yielded an IC50 (Nitric oxide synthase 3) of 8.2 µM, a Selectivity [1] of 4.6 and a Selectivity [2] of 2.1. For the same compound, the IC50 [3] was 1.8 µM and the IC50 (Nitric oxide synthase 1) was 3.7 µM.

Work on CC(=N)NCCCC[C@H](N)C(=O)O [L-NIL] yielded an IC50 (Nitric oxide synthase 3) of 138 µM, a Selectivity [1] of 30 and a Selectivity [2] of 13. The IC50 [3] was 4.6 µM and the IC50 (Nitric oxide synthase 1) was 61 µM.

N/C1=N/CCCCCCC1 gave a Selectivity [1] of 9.2 and a Selectivity [2] of 0.7.

N=C1CCCCN1 showed an IC50 (Nitric oxide synthase 3) of 4.7 µM and an IC50 [3] of 1 µM.

N=C1CCCCCCCN1 gave an IC50 (Nitric oxide synthase 3) of 90 µM, an IC50 [3] of 9.8 µM and an IC50 (Nitric oxide synthase 1) of 6.8 µM.

In the case of NC1=NCCCS1, the IC50 (Nitric oxide synthase 3) is reported as 7.1 µM, the Selectivity [1] is reported as 2.4 and the Selectivity [2] is reported as 1.1. The IC50 [3] was 2.9 µM and the IC50 (Nitric oxide synthase 1) was 3.2 µM.

In the case of NC1=NCCCCCC1, the IC50 (Nitric oxide synthase 3) is reported as 59 µM, the IC50 [3] is reported as 10 µM and the IC50 (Nitric oxide synthase 1) is reported as 10 µM.

In the case of NC1=NCCCCC1, the IC50 (Nitric oxide synthase 3) is reported as 16 µM, the Selectivity [1] is reported as 8 and the Selectivity [2] is reported as 1.8. The IC50 [3] was 2 µM and the IC50 (Nitric oxide synthase 1) was 3.5 µM.

Work on NC1=NCCCN1 yielded an IC50 (Nitric oxide synthase 3) of 87 µM, a Selectivity [1] of 3.5 and a Selectivity [2] of 0.7. For the same compound, the IC50 [3] was 25 µM and the IC50 (Nitric oxide synthase 1) was 17 µM.

N/C1=N/CCCCCC1 showed a Selectivity [1] of 5.9 and a Selectivity [2] of 1.
